Series [1] in a line: Selectivity index, ratio of CC50 for human MT4 cells to IC50 for HIV1 3B. The series is classed as functional. The essentials:
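Ratio CC₅₀/IC₅₀. CC₅₀ is from MTT viability of MT-4 cells and IC₅₀ from MTT protection of HIV-infected MT-4 cells (MOI 0.02), both after 4 days at 37 °C.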

Series [2] has as its system Human immunodeficiency virus 1. Nature of the series: Antiviral activity against HIV 3B in human MT4 cells assessed as inhibition of viral replication by MTT assay. The series is classed as functional, organism-based. The following applies: Human immunodeficiency virus 1, 3B. An outline of the steps:
(§1)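 MT-4 cells at 1 × 10⁵ cells/ml infected with HIV at multiplicity of infection 0.02 (virus stocks titrated in MT-4 cells as CCID₅₀), then plated immediately with serial compound dilutions (DMSO stocks at 50 mM or higher). Viable cells counted by MTT after 4 days at 37 °C. IC₅₀ is the concentration protecting 50% of cells from viral cytopathogenicity.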
On the technique in general: Tetrazolium assays rely on reduction of a dye to a coloured formazan, in cell work by metabolically active cells.

Series [3] deals with Human immunodeficiency virus 2. The experiment in a line: Antiviral activity against HIV2 ROD in human MT4 cells assessed as inhibition of viral replication by MTT assay. The series is classed as functional, organism-based. The following applies: Human immunodeficiency virus 2, ROD. An outline of the steps:
as §1

Series [4] can be described thus: Cytotoxicity against human MT4 cells after 4 days by MTT assay. The series is classed as cell-based. The essentials: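 Uninfected MT-4 cells exposed to graded compound concentrations (DMSO stocks at 50 mM or higher) for 4 days at 37 °C. Viability read by MTT. CC₅₀ is the concentration reducing MT-4 cell viability by 50%.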

Where only a bound is given, the exact number is not on record here.

As usually defined, the IC50 is the concentration needed to halve the response being measured. Consider `N#Cc1ccc(Nc2nc(N)nc(Oc3ccc4ccccc4c3Cl)n2)cc1`, for which the “Ratio CC50/IC50” value in series [1] is reported as 2872. In addition, the IC50 is 0.0287 µM in series [2] and at least 5.3 µM in series [3].

As usually defined, the CC50 is the concentration at which the toxic effect on the cells reaches its halfway point. A lower CC50 goes with greater toxicity to the cells. In turn, `N#Cc1ccc(Nc2nc(N)nc(Oc3ccc(Cl)c4ccccc34)n2)cc1` displayed a CC50 at 96 h in series [4] of 237 µM. Besides, the “Ratio CC50/IC50” value in series [1] is listed as 3775. In addition, the results for the IC50 in series [2] and in series [3] were 0.062 µM and at least 12.6 µM, respectively.

With `N#Cc1ccc(Nc2nc(N)nc(Oc3cccc4ccccc34)n2)cc1`, it took 39.1 µM to reach half-maximal cytotoxicity in series [4] (CC50 at 96 h). Further, in series [1], the “Ratio CC50/IC50” value stood at 364. Besides, the figures for the IC50 in series [2] and in series [3] were 0.107 µM and above 39.1 µM, respectively.

`CCCNc1nc(Nc2ccc(C#N)cc2)nc(Oc2ccc3cc(Br)ccc3c2Br)n1` registered a CC50 at 96 h in series [4] of 134 µM. Also, in series [1], the “Ratio CC50/IC50” value is 524. For the same compound, the IC50 was 0.256 µM in series [2] and 6.59 µM in series [3].

In series [4], `CNc1nc(Nc2ccc(C#N)cc2)nc(Oc2cccc3ccccc23)n1` displayed a CC50 at 96 h of 30.3 µM. For the same compound, the “Ratio CC50/IC50” value in series [1] is reported as 163. Also, the IC50 in series [2] was 0.186 µM; in series [3], above 30.3 µM.

With `CNc1nc(Nc2ccc(C#N)cc2)nc(Oc2ccc3ccccc3c2Cl)n1`, the midpoint of cytotoxicity in series [4], the CC50 at 96 h, lay at 171 µM. The “Ratio CC50/IC50” value in series [1] is given as 14412. In addition, the IC50 was 0.0118 µM in series [2] and above 171 µM in series [3].

`CNc1nc(Nc2ccc(C#N)cc2)nc(Oc2ccc(Cl)c3ccccc23)n1` registered a CC50 at 96 h in series [4] of 197 µM. In series [1], the “Ratio CC50/IC50” value worked out at 2111. Also, the values for the IC50 in series [2] and in series [3] were 0.093 µM and above 197 µM, respectively.

Compound `CNc1nc(Nc2ccc(C#N)cc2)nc(Oc2ccc3cc(Br)ccc3c2)n1` showed a CC50 at 96 h in series [4] of 194 µM. Also, the “Ratio CC50/IC50” value in series [1] stood at 685. Besides, the IC50 in series [2] was 0.284 µM; in series [3] it was above 194 µM.

As to `CCNc1nc(Nc2ccc(C#N)cc2)nc(Oc2ccc3ccccc3c2Cl)n1`, the CC50 at 96 h in series [4] came to 188 µM. Besides, the “Ratio CC50/IC50” value in series [1] came to 1642. The values for the IC50 in series [2] and in series [3] were 0.114 µM and 16 µM, respectively.

On to `N#Cc1ccc(Nc2nc(N)nc(Oc3ccc4ccccc4c3)n2)cc1`, for which the CC50 at 96 h in series [4] was 42.2 µM. For the same compound, the “Ratio CC50/IC50” value in series [1] was 471. Further, the IC50 in series [2] is 0.09 µM; in series [3], at least 11.5 µM.

In turn, `N#Cc1ccc(Nc2nc(N)nc(Oc3ccc4ccccc4c3Br)n2)cc1` yielded a CC50 at 96 h in series [4] of 133 µM. Further, the “Ratio CC50/IC50” value in series [1] came out at 14094. Further, the IC50 in series [2] is 0.0094 µM; in series [3], 20.2 µM.

Regarding `CCCNc1nc(Nc2ccc(C#N)cc2)nc(Oc2ccc(Cl)c3ccccc23)n1`, the cytotoxic concentration (CC50) at 96 h in series [4] stood at 182 µM. In addition, the “Ratio CC50/IC50” value in series [1] is 111. Moreover, the values for the IC50 in series [2] and in series [3] were 1.63 µM and 45.6 µM, respectively.

In series [4], `CNc1nc(Nc2ccc(C#N)cc2)nc(Oc2ccc3ccccc3c2)n1` yielded a CC50 at 96 h of 250 µM. In series [1], the “Ratio CC50/IC50” value was found to be 968. For the same compound, the IC50 in series [2] was 0.26 µM; in series [3], above 251 µM.

`N#Cc1ccc(Nc2nc(N)nc(Oc3ccc4cc(Br)ccc4c3Br)n2)cc1` registered a CC50 at 96 h in series [4] of 244 µM. Moreover, the “Ratio CC50/IC50” value in series [1] was found to be 12475. Besides, the IC50 in series [2] is 0.0195 µM; in series [3], 10.5 µM.

Compound `CCNc1nc(Nc2ccc(C#N)cc2)nc(Oc2ccc(Cl)c3ccccc23)n1` had a CC50 at 96 h in series [4] of 208 µM. Moreover, in series [1], the “Ratio CC50/IC50” value is recorded as 285. Besides, the results for the IC50 in series [2] and in series [3] were 0.733 µM and above 208 µM, respectively.

`CC(C)Nc1nc(Nc2ccc(C#N)cc2)nc(Oc2ccc3ccccc3c2Br)n1`: the midpoint of cytotoxicity in series [4], the CC50 at 96 h, lay at 41.5 µM. In series [1], the “Ratio CC50/IC50” value amounted to 39. The IC50 in series [2] is 1.06 µM; in series [3] it was above 41.5 µM.

As for `CCNc1nc(Nc2ccc(C#N)cc2)nc(Oc2ccc3cc(Br)ccc3c2Br)n1`, the CC50 at 96 h in series [4] was found to be 74.4 µM. Besides, the “Ratio CC50/IC50” value in series [1] was 477. The IC50 was 0.156 µM in series [2] and above 74.5 µM in series [3].

`O=c1[nH]cnc2c1ncn2[C@H]1CC[C@@H](CO)O1` [DIDANOSINE] showed a CC50 at 96 h in series [4] of at least 529 µM. The “Ratio CC50/IC50” value in series [1] is on record as “>=98”.

`CCCNc1nc(Nc2ccc(C#N)cc2)nc(Oc2cccc3ccccc23)n1` registered a CC50 at 96 h in series [4] of 29.5 µM. In series [1], the “Ratio CC50/IC50” value was found to be 11. In addition, the IC50 was 2.7 µM in series [2] and above 73.2 µM in series [3].

`Cc1ccnc2c1NC(=O)c1cccnc1N2C1CC1` [NEVIRAPINE] had a CC50 at 96 h in series [4] above 200 µM. Besides, in series [1], the “Ratio CC50/IC50” value is reported as above 800.

In series [4], `CNc1nc(Nc2ccc(C#N)cc2)nc(Oc2ccc3cc(Br)ccc3c2Br)n1` showed a CC50 at 96 h of 92.8 µM. Further, the “Ratio CC50/IC50” value in series [1] came out at 5018. Besides, the IC50 was 0.0184 µM in series [2] and above 91.9 µM in series [3].

Take `CCCNc1nc(Nc2ccc(C#N)cc2)nc(Oc2ccc3ccccc3c2Br)n1`: the CC50 at 96 h in series [4] was above 263 µM. The “Ratio CC50/IC50” value in series [1] was above 1294. Besides, the IC50 was 0.203 µM in series [2] and at least 58.3 µM in series [3].

The compound `N#Cc1ccc(Nc2nc(N)nc(Oc3ccc4cc(Br)ccc4c3)n2)cc1` showed a CC50 at 96 h in series [4] of 243 µM. Further, in series [1], the “Ratio CC50/IC50” value amounted to 3019. Further, the IC50 in series [2] is 0.0808 µM; in series [3] it was 19.7 µM.

Compound `CNc1nc(Nc2ccc(C#N)cc2)nc(Oc2ccc3ccccc3c2Br)n1` yielded a CC50 at 96 h in series [4] of 143 µM. Further, in series [1], the Ratio CC50/IC50 is 15400. Also, the results for the IC50 in series [2] and in series [3] were 0.0093 µM and at least 28.2 µM, respectively.

In series [4], `N#Cc1ccc(Nc2nc(N=[N+]=[N-])nc(Oc3ccc4ccccc4c3Cl)n2)cc1` showed a CC50 at 96 h of 256 µM. For the same compound, the “Ratio CC50/IC50” value in series [1] came to 4270. For the same compound, the IC50 in series [2] is 0.06 µM; in series [3], 6.17 µM.

In series [4], `CCCNc1nc(Nc2ccc(C#N)cc2)nc(Oc2ccc3ccccc3c2Cl)n1` displayed a CC50 at 96 h above 290 µM. Besides, in series [1], the “Ratio CC50/IC50” value was above 1547. Further, the figures for the IC50 in series [2] and in series [3] were 0.187 µM and at least 43.6 µM, respectively.

`CC(C)Nc1nc(Nc2ccc(C#N)cc2)nc(Oc2ccc3cc(Br)ccc3c2Br)n1` registered a CC50 at 96 h in series [4] of at least 209 µM. The “Ratio CC50/IC50” value in series [1] is listed as above 302. Further, the IC50 in series [2] turned out to be 0.693 µM; in series [3] it was 9.71 µM.

Values taken from ChEMBL document CHEMBL1156684, “Non-nucleoside HIV-1 reverse transcriptase inhibitors. Part 11: structural modulations of diaryltriazines with potent anti-HIV activity” (Eur J Med Chem, 2008).
